Assay results reported in ChEMBL document CHEMBL3407335, “SAR-guided development and characterization of a potent antitumor compound toward B-cell neoplasms with no detectable cytotoxicity toward healthy cells” (J Med Chem, 2015).

Legend:
[1] = Cytotoxicity against human MEC1 cells after 48 hrs by CellTitre-Blue assay; type: functional, cell-based; conditions: MEC1, 48 h
How it was run: (§1)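 Screening used phenol red-free RPMI 1640 + L-glutamine with 10% FBS and 1% PenStrep. Exposure was 48 h in triplicate, with CellTiter-Blue read-out. IC50 came from at least two independent experiments, each in triplicate.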

Jurkat [2] = assay: Cytotoxicity against human Jurkat cells after 24 hrs by MTT assay; type: functional, cell-based
K562 [3] = assay: Cytotoxicity against human K562 cells after 24 hrs by MTT assay; type: functional, cell-based; conditions: K562, 24 h
[4] = Cytotoxicity against mouse M210B4 cells after 48 hrs by CellTitre-Blue assay; type: cell-based; conditions: M210B4, 48 h
How it was run: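 Murine bone marrow fibroblasts served as the non-malignant counter-screen. Compound was tested at six levels (0.1, 1, 5, 10, 50, 100 μM) for 48 h. Viability was read by CellTiter-Blue. IC50 came from at least two independent experiments with three replicates each.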

[5] = Cytotoxicity against human OCI-LY7 cells after 48 hrs by CellTitre-Blue assay; type: functional, cell-based; conditions: OCI-Ly7, 48 h
How it was run: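 OCI-LY7 assays were run in IMDM + GlutaMAX with 25 mM HEPES, phenol red, 20% FBS and 1% PenStrep. […] Viability was read by CellTiter-Blue. IC50 came from at least two independent experiments, each with three replicates.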

[6] = Cytotoxicity against human U2940 cells after 48 hrs by CellTitre-Blue assay; type: functional, cell-based; conditions: U-2940, 48 h; how it was run: as §1
[7] = Cytotoxicity against human SU-DHL6 cells after 48 hrs by CellTitre-Blue assay; type: functional, cell-based; conditions: SU-DHL-6, 48 h
How it was run: (§2)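 Cell lines in phenol red-free RPMI 1640 with L-glutamine, 10% FBS and 1% penicillin/streptomycin. Cells exposed in triplicate to increasing compound concentrations for 48 h at 37 °C. CellTiter-Blue read-out, normalized to vehicle-only cells. IC50 from two independent experiments.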

K562 [8] = assay: Cytotoxicity against human K562 cells assessed as reduction in cell viability at <1 uM after 48 hrs by CellTitre-Blue assay; type: functional
How it was run: (§3)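 Cell lines were maintained in RPMI 1640 + GlutaMAX with 10% FBS and 1% penicillin/streptomycin at 37 °C under 5% CO2. For the assay, cells went into phenol red-free RPMI 1640 + L-glutamine with 10% FBS and 1% PenStrep. They were incubated in triplicate with increasing compound concentrations for 48 h. Viability was read by CellTiter-Blue, normalized to vehicle-only cells, and reported as mean plus SD.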

Jurkat [9] = assay: Cytotoxicity against human Jurkat cells assessed as reduction in cell viability at <1 uM after 48 hrs by CellTitre-Blue assay; type: functional; how it was run: as §3
Jurkat [10] = assay: Cytotoxicity against human Jurkat cells after 48 hrs by CellTitre-Blue assay; type: functional, cell-based; how it was run: as §2
CCRF-CEM [11] = assay: Cytotoxicity against human CCRF-CEM cells assessed as reduction in cell viability at <1 uM after 48 hrs by CellTitre-Blue assay; type: functional; how it was run: as §3
[12] = Cytotoxicity against human HL60 cells after 48 hrs by CellTitre-Blue assay; type: functional, cell-based; conditions: HL-60, 48 h; how it was run: as §2
PBMC [13] = assay: Cytotoxicity against patient PBMC after 48 hrs by CellTitre-Blue assay; type: cell-based; conditions: Homo sapiens
How it was run: (§4)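 Cryopreserved PBMC (CLL patients N = 15; healthy donors N = 4) thawed and cultured overnight in phenol red-free RPMI 1640 with L-glutamine and 20% FBS. Suspension culture at 300 000 cells per well with increasing compound concentrations for 48 h, in triplicate. CellTiter-Blue viability normalized to vehicle; IC50 fitted from the mean values of all samples.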

PBMC [14] = assay: Cytotoxicity against patient PBMC after 48 hrs by CellTitre-Blue assay in presenc of mouse M210B4 cells; type: cell-based; conditions: Homo sapiens
How it was run: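 M2-10B4 mouse fibroblasts were seeded and left overnight to form a confluent layer. Medium was then replaced by 3 million PBMC from CLL patients (N = 9), which had been thawed and held overnight, in RPMI with 20% FBS. Cocultures were exposed to increasing compound concentrations for 48 h, in triplicate. CellTiter-Blue viability normalized to vehicle; IC50 from mean values of all samples.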

[15] = Cytotoxicity against human SUDHL9 cells after 48 hrs by CellTitre-Blue assay; type: functional, cell-based; conditions: SUDHL9, 48 h; how it was run: as §2
CCRF-CEM [16] = assay: Cytotoxicity against human CCRF-CEM cells after 48 hrs by CellTitre-Blue assay; type: functional, cell-based; how it was run: as §2
PBMC [17] = assay: Cytotoxicity against healthy human PBMC after 48 hrs by CellTitre-Blue assay; type: cell-based; how it was run: as §4
[18] = Cytotoxicity against human HL60 cells assessed as reduction in cell viability at <1 uM after 48 hrs by CellTitre-Blue assay; type: functional, HL-60; how it was run: as §3

| Compound | IC50 [1] | IC50 [4] | IC50 [5] | IC50 [6] | further results |
| --- | --- | --- | --- | --- | --- |
| CCOc1ccccc1C(=O)/C=C/c1ccc2ccccc2c1 | 60 nM | 7800 nM | 60 nM | 2400 nM | IC50 (Jurkat [2]): 21000 nM; IC50 (K562 [3]): 40000 nM |
| COc1ccccc1C(=O)/C=C/c1ccc2ccccc2c1 | 430 nM | 42000 nM | 460 nM | 4100 nM | – |
| CCCOc1ccccc1C(=O)/C=C/c1ccc2ccccc2c1 | 130 nM | > 100000 nM | 100 nM | 5300 nM | – |
| CCCCOc1ccccc1C(=O)/C=C/c1ccc2ccccc2c1 | 700 nM | > 100000 nM | 120 nM | 5300 nM | – |
| CC(C)Oc1ccccc1C(=O)/C=C/c1ccc2ccccc2c1 | 1200 nM | > 100000 nM | 150 nM | 11000 nM | – |
| Cc1ccccc1C(=O)/C=C/c1ccc2ccccc2c1 | 6400 nM | 72000 nM | 4900 nM | 10000 nM | – |
| CCOc1ccccc1C(=O)/C=C/c1ccc2cc(OC)ccc2c1 | 7200 nM | > 100000 nM | 1000 nM | 25000 nM | – |
| C=Cc1cccc(/C=C/C(=O)c2ccccc2OCC)c1 | 200 nM | > 100000 nM | 500 nM | 2500 nM | – |
| CCOc1ccccc1C(=O)/C=C/c1ccc2c(c1)OCO2 | 1100 nM | > 100000 nM | 130 nM | 9500 nM | – |
| CCOc1ccccc1C(=O)/C=C/c1cccc2ccccc12 | 1900 nM | 17000 nM | 1500 nM | 7400 nM | – |
| CCOc1ccccc1C(=O)/C=C/c1c2ccccc2cc2ccccc12 | > 100000 nM | – | > 100000 nM | > 100000 nM | – |
| CCOc1ccccc1C(=O)/C=C/c1cc2ccccc2c2ccccc12 | 1600 nM | > 100000 nM | 680 nM | 40000 nM | – |
| CCOc1ccccc1C(=O)/C=C/c1ccc2sccc2c1 | 340 nM | 21000 nM | 340 nM | 9100 nM | – |
| CCOc1ccccc1C(=O)/C=C/c1csc2ccccc12 | 170 nM | 8200 nM | 100 nM | 860 nM | – |
| CCOc1ccccc1C(=O)/C=C/c1cc2ccccc2[nH]1 | 22 nM | 19000 nM | 52 nM | 2900 nM | IC50 [7]: 56 nM; Activity (K562 [8]): 60%; Activity (Jurkat [9]): <30%; IC50 (Jurkat [10]): 38 nM; Activity (CCRF-CEM [11]): <30%; IC50 [12]: 16 nM; IC50 (PBMC [13]): 1200 nM; IC50 (PBMC [14]): 680 nM; IC50 [15]: 31 nM; IC50 (CCRF-CEM [16]): 32 nM; IC50 (PBMC [17]): 14000 nM; Activity [18]: <30% |
| CCOc1cccc(C(=O)/C=C/c2ccc3ccccc3c2)c1 | 2900 nM | – | 1800 nM | 16000 nM | – |
| CCOc1cccc(C(=O)/C=C/c2csc3ccccc23)c1 | 2200 nM | – | 1700 nM | 7600 nM | – |
| CCOc1ccc(C(=O)/C=C/c2csc3ccccc23)cc1 | 7500 nM | – | 4800 nM | 15000 nM | – |
| CCOc1cccc(C(=O)/C=C/c2cc3ccccc3[nH]2)c1 | 3300 nM | – | 4800 nM | – | – |
| CCOc1ccc(C(=O)/C=C/c2cc3ccccc3[nH]2)cc1 | > 100000 nM | – | 25000 nM | – | – |
| Nc1nc(F)nc2c1ncn2[C@@H]1O[C@H](CO)[C@@H](O)[C@@H]1O [FLUDARABINE] | – | – | – | – | IC50 (PBMC [13]): 1900 nM; IC50 (PBMC [14]): 10000 nM; IC50 (PBMC [17]): 14000 nM |
